Screening data: PubChem, several laboratories
HIF activator = HIF pathway transcriptional activation. U2OS HRE-luciferase reporter, luminescence; normalized: DMSO 0%, desferrioxamine 100%. 300,000 tested, 0.32% active. activation, % at 7.5 µM (by protocol);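 active means mean activation of at least 10% of the iron chelator positive control signal, with at least half of replicates also reaching 10%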
DNA FID counter-1 = displaces DNA intercalator in HCV helicase counter-screen | inhibition, % at 7.9 µM | DNA fluorescent intercalator displacement, fluorescence | 290,000 tested, 0.17% active;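 further: 0% = vehicle and 100% = reference compound; higher means more ethidium bromide displaced from hairpin DNA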
PP5 primary = PP5 (human) phosphatase inhibition; P53041; purified PP5c, OMFP substrate fluorescence; inhibition, % at 6.7 µM; 320,000 tested, 0.18% active; AID 1987;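 active means inhibition above the campaign's mean inhibition across all tested compounds plus 3 SD, cut at about 9.5% in these data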;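 further: 0% = DMSO only and 100% = 100 µM cantharidin control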
Target sequence (P53041 whole entry, looked up): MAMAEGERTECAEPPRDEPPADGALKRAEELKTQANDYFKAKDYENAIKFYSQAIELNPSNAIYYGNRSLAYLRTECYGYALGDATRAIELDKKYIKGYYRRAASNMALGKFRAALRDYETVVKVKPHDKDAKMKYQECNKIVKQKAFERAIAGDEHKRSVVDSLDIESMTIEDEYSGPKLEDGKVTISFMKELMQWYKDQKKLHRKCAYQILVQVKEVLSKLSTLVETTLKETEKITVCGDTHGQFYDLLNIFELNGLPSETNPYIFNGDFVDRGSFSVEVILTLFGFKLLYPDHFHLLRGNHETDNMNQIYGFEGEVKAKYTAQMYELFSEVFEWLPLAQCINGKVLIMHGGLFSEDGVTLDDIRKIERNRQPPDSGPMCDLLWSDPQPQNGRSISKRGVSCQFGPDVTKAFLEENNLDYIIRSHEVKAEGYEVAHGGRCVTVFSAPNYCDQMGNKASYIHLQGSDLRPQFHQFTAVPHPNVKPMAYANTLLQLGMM
NS3 helicase inh = inhibitors of Hepatitis C virus NS3 helicase. NS3 helicase DNA unwinding, Cy5 molecular beacon fluorescence. 290,000 tested, 0.56% active. AID 1800. inhibition, % at 10.9 µM;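 active means inhibition above the mean of all tested compounds plus 3 SD, set per campaign, cut at about 35% in these data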;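 further: 0% = DMSO wells and 100% = thioflavine S control wells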
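Assay system – hepatitis C virus NS3 helicase domain fragment enzyme · Buffer or medium – MOPS pH 6.5, MgCl2, DTT, Tween20, BSA · Reagent – Cy5/quencher beacon DNA duplex and ATP to start · Compound – single 10.9 µM dose · Timing – 1 h at 25 °C · Technique – Cy5 beacon fluorescence read at start and 1 h · Measure – % inhibition of unwinding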
PP1 counter = counter-screen for PP5 inhibitors: inhibitors of human PP1-alpha. P62136. inhibition, % at 6.7 µM. 320,000 tested, 0.9% active. purified PP1alpha, OMFP fluorescence;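 active means inhibition above the mean inhibition of all tested compounds plus 3 SD, computed separately for each screening campaign, cut at about 15% in these data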
Target sequence (P62136 whole entry, looked up): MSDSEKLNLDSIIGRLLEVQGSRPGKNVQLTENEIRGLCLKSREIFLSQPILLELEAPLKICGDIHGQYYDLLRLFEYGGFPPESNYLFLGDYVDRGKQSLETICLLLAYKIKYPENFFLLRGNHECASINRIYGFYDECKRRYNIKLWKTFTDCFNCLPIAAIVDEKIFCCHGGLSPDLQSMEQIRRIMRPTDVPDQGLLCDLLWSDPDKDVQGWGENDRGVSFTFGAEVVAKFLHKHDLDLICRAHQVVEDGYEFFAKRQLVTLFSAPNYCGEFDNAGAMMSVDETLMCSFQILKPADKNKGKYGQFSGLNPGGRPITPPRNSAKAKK
NS3 helicase cf = HCV NS3 helicase inhibition, confirmation assay. shares compounds with NS3 helicase inh. NS3 helicase DNA unwinding, Cy5 molecular beacon fluorescence. inhibition, % at 10.9 µM. 1,600 tested, 31% active. AID 1943;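 active means inhibition above the mean of all tested compounds plus 3 SD, cutoff set per campaign, cut at about 36% in these data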
DNA FID counter-2 = counter-screen for HCV NS3 helicase inhibitors: DNA intercalator displacement. shares compounds with NS3 helicase inh. inhibition, % at 7.9 µM. 1,600 tested, 4% active. AID 1945. DNA fluorescent intercalator displacement, fluorescence;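 further: 0% = vehicle and 100% = reference compound; higher means more displacement of ethidium bromide from the DNA hairpin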
DNA FID DR = displaces fluorescent intercalator from DNA, HCV helicase counter-screen; fluorescent intercalator displacement from DNA, fluorescence; IC50, µM; shares compounds with NS3 helicase inh; 120 tested, under 10 active; call rule not given here
PP5 conf = PP5 (human) inhibition, confirmation | shares compounds with PP5 primary | Purified PP5, fluorogenic phosphatase substrate, fluorescence | inhibition, % at 6.7 µM | 460 tested, 22% active; in the data active means inhibition above about 9.5%
PP1 counter 3x = counter-screen for PP5 inhibitors: human PP1 phosphatase inhibition. shares compounds with PP5 primary. PP1 enzyme, fluorescent phosphatase substrate. inhibition, % at 6.7 µM. 460 tested, 4% active. AID 2355; in the data active means inhibition above about 16%
PP1 confirm = confirmation of human PP1 phosphatase inhibitors; shares compounds with PP1 counter; purified PP1alpha, OMFP substrate fluorescence; inhibition, % at 6.7 µM; 1,900 tested, 52% active;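 active means mean PP1 inhibition above a set limit taken from the earlier primary screen, cut at about 15% in these data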
PP5 counter = counter-screen for PP1 inhibitors: human PP5 phosphatase inhibition | shares compounds with PP1 counter | AID 2360 | inhibition, % at 6.7 µM | 1,900 tested, 4% active | purified PP5c, OMFP fluorescence;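 active means mean PP5 inhibition over triplicate wells above about 9.5% taken from the earlier PP1 screen, limit read from the data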
Starred values were filed as active, the others as inactive; . = no result shown. Hits are enriched below; roughly 1.9% of the tested compounds scored in any of these assays. Unless noted, no stated cut-off is given here; in the data, active means inhibition above about 37%; inactive means the rest.

SMILES | HIF activator | DNA FID counter-1 | PP5 primary | NS3 helicase inh | PP1 counter | PP5 conf | PP1 counter 3x | others
CCc1c(C(=O)NCCc2ccc(OC)c(OC)c2)[nH]c(C)c1C(C)=O | 0.1 | -17.5 | 12.5* | -3.0 | 0.3 | -6.1 | -4.0
CC1Cc2ccccc2N1S(=O)(=O)c1cccc(C(=O)N2CCN(c3ncccn3)CC2)c1 (stereo not given) | -1.6 | -36.5 | 3.6 | -14.5 | 4.4 | . | .
CC(C)C[C@H](NC(=O)c1[nH]cnc1C(=O)Nc1ccccc1)C(=O)OC(C)(C)C | -4.3 | . | 9.8* | . | 7.4 | 7.4 | 6.5
CCc1ccc(/C=C2\Oc3cc(OS(C)(=O)=O)ccc3C2=O)cc1 | -0.1 | 2.9 | 4.4 | 3.9 | 1.2 | . | .
CCCC[C@@H]1CCCO[C@@](C(=O)NCc2ccc(C)o2)(C(F)(F)F)C1 | -0.1 | . | 3.2 | . | -2.9 | . | .
CCOc1ccc(OCC(O)CNC2CCN(Cc3ccccc3)CC2)cc1 (stereo not given) | -0.2 | 28.6 | 1.1 | -12.3 | -3.4 | . | .
O=[N+]([O-])c1ccc(O)c(-c2nn[nH]n2)c1 | 0.3 | -3.2 | 30.3* | 12.2 | 0.7 | 18.1* | -5.0
CCCOc1ccc(/C(O)=C2/C(=O)C(=O)N(c3ccccn3)C2c2ccc(OC)cc2)cc1C (stereo not given) | 0.9 | -48.0 | -1.1 | 68.6* | 31.5* | . | . | NS3 helicase cf=90.6*;DNA FID counter-2=-43.9;DNA FID DR=>79.4;PP1 confirm=23.1*;PP5 counter=-3.1
O=C(COc1ccc2c3c(c(=O)oc2c1)CCCC3)N1C[C@H]2C[C@@H](C1)c1cccc(=O)n1C2 | 0.0 | -26.7 | 1.8 | 46.2* | 29.5* | . | . | NS3 helicase cf=-15.4;DNA FID counter-2=-27.0;PP1 confirm=30.2*;PP5 counter=-7.1
S=C1NC2=C(CCCC2=C2SCCCS2)C(c2ccccc2)N1 (stereo not given) | -0.1 | 2.9 | -0.3 | 34.8 | 9.2 | . | .
COc1ccccc1NC(=O)Cn1nc(-c2ccncc2)nc1SCC(=O)NC1CCCC1 | 1.8 | -3.3 | 10.6* | 6.0 | -2.3 | -6.8 | -6.8
CCCC[C@@H](CNC)NC[C@H](NCCCCC1CCCCC1)C(C)C | -0.4 | 12.9 | 1.3 | -72.3 | 5.1 | . | .
COc1cccc(CNC(=O)C2CCN(S(=O)(=O)c3ccccc3)CC2)c1 | -0.2 | -14.6 | 11.7* | -4.3 | -4.8 | -3.2 | -3.1
CN(CC1CCCO1)S(=O)(=O)c1ccc(C(=O)Nc2nnc(-c3ccccc3)o2)cc1 (stereo not given) | -0.3 | -38.1 | 3.9 | 27.8 | 11.1 | . | .
COCCNC(=O)c1cnn2c(C(F)(F)F)cc(-c3ccc(C)cc3)nc12 | 0.3 | -7.0 | 1.5 | -4.7 | -3.1 | . | .
O=C(Nc1ccc(OCC(F)(F)C(F)F)c(C(F)(F)F)c1)c1ccccc1O | 5.5 | 16.4 | 11.3* | -8.4 | 1.9 | 6.3 | 5.1
O=C(COCC(=O)Nc1cccc(C(F)(F)F)c1)Nc1cccc(C(F)(F)F)c1 | -1.0 | 3.8 | 10.1* | -11.1 | 8.0 | 10.2* | 10.2
CC(C)N1CCN(Cc2ccc(OC3CCCC3)cc2)CC1CCO (stereo not given) | 0.1 | 2.4 | -1.5 | 3.5 | -0.7 | . | .
Oc1ccc(/C=N/Nc2ccnc3cc(Cl)ccc23)cc1O | -0.1 | 19.1 | 1.5 | -15.2 | 6.9 | . | .
C=CCn1c(SCC(=O)Nc2cccc(S(N)(=O)=O)c2)nnc1C1CCCCC1 | . | . | 0.6 | . | -1.5 | . | .
Nc1cc2nsnc2cc1Br | 0.1 | 1.6 | 10.9* | 9.1 | 4.8 | 48.8* | 1.4
CCOC(=O)COc1ccc(C(=O)Nc2cccc(Cl)c2C)cc1 | -0.4 | -7.4 | 2.0 | 1.5 | 2.1 | . | .
CCOC(=O)C(NC(=O)Nc1ccc(O)cc1)(c1ccccc1)C(F)(F)F (stereo not given) | -0.7 | -0.8 | 10.6* | 2.4 | -9.7 | 1.2 | -0.1
CC(C)NC(=O)c1ccccc1NC(=O)CCc1ccccc1 | 0.0 | -6.4 | 10.1* | 0.7 | 4.0 | -1.6 | -2.9
Cc1ccc(OC(F)F)c(NC(=O)Nc2cccc(C(F)(F)F)c2)c1 | -0.9 | 1.7 | 13.1* | -10.8 | -0.3 | 4.7 | 3.5
SMILES | HIF activator | DNA FID counter-1 | PP5 primary | NS3 helicase inh | PP1 counter | PP5 conf | PP1 counter 3x | others
O=C1N/C(=N\S(=O)(=O)Cc2ccccc2)S/C1=C/c1cccc([N+](=O)[O-])c1 | 0.0 | -11.3 | 10.6* | 23.4 | 5.2 | -2.5 | 5.8
COc1cc(C=O)ccc1OC(=O)Nc1ccccc1 | 0.3 | . | 11.5* | . | -1.7 | -2.5 | -1.8
COC(=O)CC/C(O)=C1\C(=O)CC(C)(C)CC1=NCc1nc2ccccc2[nH]1 | -0.7 | -18.1 | 2.4 | 5.4 | -5.7 | . | .
CC(C)C[C@H](NC(=O)c1nc[nH]c1C(=O)NCC(=O)OC(C)(C)C)C(=O)OCc1ccccc1 | -1.2 | . | 12.0* | . | 9.2 | 8.8 | 8.8
COc1cc(/C=C2/SC(=S)NC2=O)ccc1OS(=O)(=O)c1ccc(C)cc1 | -0.2 | -1.7 | 3.5 | 52.9* | 25.5* | . | . | NS3 helicase cf=58.8*;DNA FID counter-2=31.4;PP1 confirm=30.9*;PP5 counter=2.0
S=C(NC1CCCCC1)N1CCOCCOCCN(C(=S)NC2CCCCC2)CCOCC1 | -6.5 | -22.4 | 9.8* | -18.4 | 1.3 | -0.5 | 1.5
Cc1cc(NC(=O)NCc2ccccc2)c(=O)n(Cc2ccccc2F)c1 | 1.2 | -20.0 | 2.5 | -1.1 | 1.1 | . | .
CN(C)CCN(Cc1cc2cc3c(cc2nc1Cl)OCO3)C(=O)c1ccco1 | 0.0 | 6.9 | 3.6 | 1.4 | 1.2 | . | .
CC(C)C[C@H](NC(=O)c1[nH]cnc1C(=O)N[C@@H](C)C(=O)OC(C)(C)C)C(=O)OC(C)(C)C | 0.0 | . | 10.8* | . | 9.5 | 6.8 | 7.5
O=C(Nc1nc(-c2ccccn2)cs1)c1cc(S(=O)(=O)N2CCOCC2)ccc1F | . | . | 0.7 | . | 9.0 | . | .
Oc1ccccc1NCC(O)Cn1ccc2ccccc21 (stereo not given) | 0.0 | 4.2 | 9.8* | 6.8 | 11.6 | 4.1 | -1.6
O=c1cc2oc3cc(O)c(O)cc3c(-c3ccccc3[N+](=O)[O-])c-2cc1O | -5.3 | -19.1 | 9.3 | 63.9* | 25.8* | . | . | NS3 helicase cf=108.7*;DNA FID counter-2=30.6;DNA FID DR=>79.4;PP1 confirm=14.2;PP5 counter=1.5
NC(=O)[C@@H]1CCCN1C(=O)[C@@H](Cc1cnc[nH]1)NC(=O)[C@@H]1CCC(=O)N1 | . | . | 0.6 | . | -3.9 | . | .
Cc1nn(C)cc1/C=N/NC(=O)Cn1nnc(N)n1 | 0.2 | -4.3 | 3.3 | 9.1 | -0.8 | . | .
O=[N+]([O-])c1ccc(N(c2ccccc2)c2ccccc2)cc1 | -0.5 | 3.8 | 9.9* | 9.5 | -2.1 | -2.4 | -1.2
